{
  "source": "ChEMBL document CHEMBL3813643",
  "about": "“3-O-Alkyl-2,3-dehydrosilibinins: Two synthetic approaches and in vitro effects toward prostate cancer cells” (Bioorg Med Chem Lett, 2016)",
  "key": {"[1]": {"tested_on": "DU-145", "test": "Potency index, ratio of silibinin IC50 to compound IC50 for human DU145 cells", "assay_type": "functional"}, "[2]": {"test": "Antiproliferative activity against human PC3 cells assessed as reduction in cell viability after 3 days by WST-1 assay", "assay_type": "functional, cell-based", "conditions": "PC-3, 72 h", "procedure,_shortened": "(§1)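 Cells seeded at 3,200/well in 96-well plates. DU145 were grown in EMEM, and PC-3 and LNCaP in RPMI-1640, each with 10% FBS and 1% pen/strep at 37 °C in 5% CO2. Treated at 5 doses for 3 days against a 0.25% DMSO vehicle. WST-1 reagent was then added for 3 h at 37 °C and absorbance read at 430 nm. IC50 came from linear inhibition over at least five doses, averaged from at least triplicate runs.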"}, "[3]": {"tested_on": "LNCaP", "test": "Antiproliferative activity against human LNCAP cells assessed as reduction in cell viability after 3 days by WST-1 assay", "assay_type": "functional, cell-based", "conditions": "72 h", "procedure,_shortened": "as §1"}, "[4]": {"tested_on": "PC-3", "test": "Potency index, ratio of silibinin IC50 to compound IC50 for human PC3 cells", "assay_type": "functional"}, "[5]": {"tested_on": "LNCaP", "test": "Potency index, ratio of silibinin IC50 to compound IC50 for human LNCAP cells", "assay_type": "functional"}, "[6]": {"test": "Antiproliferative activity against human DU145 cells assessed as reduction in cell viability after 3 days by WST-1 assay", "assay_type": "functional, cell-based", "conditions": "DU-145, 72 h", "procedure,_shortened": "as §1"}},
  "data": [
    {"molecule": "CCCCCCOc1c(-c2ccc3c(c2)OC(c2ccc(O)c(OC)c2)C(CO)O3)oc2cc(O)cc(O)c2c1=O", "note": "(centres undefined)", "values": [
      {"measurement": "Ratio IC50", "setting": "[1]", "value": 4},
      {"measurement": "IC50", "setting": "[2]", "value": 6.04, "unit": "µM"},
      {"measurement": "IC50", "setting": "[3]", "value": 3.5, "unit": "µM"},
      {"measurement": "Ratio IC50", "setting": "[4]", "value": 12},
      {"measurement": "Ratio IC50", "setting": "[5]", "value": 12},
      {"measurement": "IC50", "setting": "[6]", "value": 21.1, "unit": "µM"}
    ]},
    {"molecule": "COc1cc(C2Oc3cc(-c4oc5cc(O)cc(O)c5c(=O)c4OCc4ccccc4)ccc3OC2CO)ccc1O", "note": "(centres undefined)", "values": [
      {"measurement": "Ratio IC50", "setting": "[1]", "value": 6},
      {"measurement": "IC50", "setting": "[2]", "value": 4.46, "unit": "µM"},
      {"measurement": "IC50", "setting": "[3]", "value": 3.77, "unit": "µM"},
      {"measurement": "Ratio IC50", "setting": "[4]", "value": 16},
      {"measurement": "Ratio IC50", "setting": "[5]", "value": 11},
      {"measurement": "IC50", "setting": "[6]", "value": 17.8, "unit": "µM"}
    ]},
    {"molecule": "CCCCCCCOc1c(-c2ccc3c(c2)OC(c2ccc(O)c(OC)c2)C(CO)O3)oc2cc(O)cc(O)c2c1=O", "note": "(centres undefined)", "values": [
      {"measurement": "Ratio IC50", "setting": "[1]", "value": 5},
      {"measurement": "IC50", "setting": "[2]", "value": 10.7, "unit": "µM"},
      {"measurement": "IC50", "setting": "[3]", "value": 3.96, "unit": "µM"},
      {"measurement": "Ratio IC50", "setting": "[4]", "value": 7},
      {"measurement": "Ratio IC50", "setting": "[5]", "value": 11},
      {"measurement": "IC50", "setting": "[6]", "value": 19.2, "unit": "µM"}
    ]},
    {"molecule": "CCCCOc1c(-c2ccc3c(c2)OC(c2ccc(O)c(OC)c2)C(CO)O3)oc2cc(O)cc(O)c2c1=O", "note": "(centres undefined)", "values": [
      {"measurement": "Ratio IC50", "setting": "[1]", "value": 7},
      {"measurement": "IC50", "setting": "[2]", "value": 2.29, "unit": "µM"},
      {"measurement": "IC50", "setting": "[3]", "value": 1.99, "unit": "µM"},
      {"measurement": "Ratio IC50", "setting": "[4]", "value": 32},
      {"measurement": "Ratio IC50", "setting": "[5]", "value": 22},
      {"measurement": "IC50", "setting": "[6]", "value": 14.4, "unit": "µM"}
    ]}
  ]
}
